Consider 6 compounds from ChEMBL document CHEMBL2331099, “Design, synthesis and aromatase inhibitory activities of novel indole-imidazole derivatives” (Bioorg Med Chem Lett, 2013).

Each structure is given as a SMILES string.

Data set [1] deals with T1, Aromatase (Homo sapiens, UniProt P11511).
T1 sequence (P11511 whole entry): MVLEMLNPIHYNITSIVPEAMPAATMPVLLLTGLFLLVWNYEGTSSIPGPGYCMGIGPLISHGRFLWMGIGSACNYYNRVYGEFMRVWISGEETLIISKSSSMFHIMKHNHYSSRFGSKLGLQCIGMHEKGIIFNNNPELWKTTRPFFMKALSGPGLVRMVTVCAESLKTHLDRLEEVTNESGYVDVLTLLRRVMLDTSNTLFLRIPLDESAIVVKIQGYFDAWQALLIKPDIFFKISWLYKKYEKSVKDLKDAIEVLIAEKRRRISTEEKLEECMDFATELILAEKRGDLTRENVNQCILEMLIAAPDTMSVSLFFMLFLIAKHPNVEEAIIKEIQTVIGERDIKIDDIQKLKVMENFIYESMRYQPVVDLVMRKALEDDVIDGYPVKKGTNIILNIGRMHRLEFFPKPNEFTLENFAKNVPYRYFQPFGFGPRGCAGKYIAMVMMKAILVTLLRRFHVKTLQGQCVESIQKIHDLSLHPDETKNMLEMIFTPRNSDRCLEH
The data set can be described thus: Inhibition of human placental microsome aromatase after 30 mins by ELISA. The procedure, abridged:
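Aromatase (P450 arom) source: human placental microsomes. Activity read as estrone formed, quantified by a commercial estrone enzyme immunoassay (ELISA). Values are means of at least three experiments, each run in triplicate.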
A general note: An ELISA detects its analyte on a solid surface through an enzyme-linked reagent.

The target of data set [2] is T1, Aromatase. Description: Ratio of letrozole IC50 to compound IC50 for human placental microsome aromatase. The procedure, abridged:
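Both IC50s come from the human placental microsome aromatase assay with estrone measured by ELISA. Each IC50 is the mean of at least three experiments, each run in triplicate.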

As to `COc1ccc(-n2c(Cn3ccnc3)cc3ccccc32)cc1`, the IC50 against Aromatase [1] amounted to 77.4 nM. The “Ratio IC50” value on Aromatase [2] stood at 0.2137.

`COc1ccc(-n2c(Cn3ccnc3)cc3ccc(Cl)cc32)cc1` registered an IC50 against Aromatase [1] of 203 nM. In addition, the “Ratio IC50” value on Aromatase [2] stood at 0.0813.

`COc1ccc(-n2c(Cn3ccnc3)cc3ccc(C)cc32)cc1`: the half-inhibitory concentration (IC50) on Aromatase [1] came to 139 nM. Besides, at Aromatase [2], the “Ratio IC50” value is recorded as 0.1192.

In turn, `Cc1ccc2cc(Cn3ccnc3)n(-c3ccc(C#N)cc3)c2c1` had an IC50 at Aromatase [1] of 27 nM. On Aromatase [2], the “Ratio IC50” value was 0.612.

At Aromatase [1], `Cc1ccc2cc(Cn3ccnc3)n(-c3ccccc3)c2c1` returned an IC50 of 21.4 nM. Also, the “Ratio IC50” value at Aromatase [2] turned out to be 0.7728.

Take `COc1ccc2cc(Cn3ccnc3)n(-c3ccc(F)cc3)c2c1`: on Aromatase [1], 48.9 nM corresponded to half-maximal inhibition (IC50). Further, at Aromatase [2], the “Ratio IC50” value is on record as 0.3378.

The term IC50 denotes the concentration that gives 50% inhibition. The low end stands for inhibition by little substance, the high end for a need for much substance.
